Measurements from different studies.
Lines come from different studies, so protocols differ.
Matrix: PAMPA

C=C(CC(=O)OC)C(=O)OCOC(=O)OC(C)C gave a Papp of > 10 ×10⁻⁶ cm/s (10 µM, 4 h, pH 7.4).
The Papp of CCCCC(CC)COC(=O)c1ccc(O)cc1 (stereo not drawn) is reported as 1.49 ×10⁻⁶ cm/s (5 µM, pH 7.4).
With COc1ccccc1CNC(=O)c1cc(S(=O)(=O)N2CCn3nccc3C2)c(C)n1C the Papp was 22.9 ×10⁻⁶ cm/s.
C=C(CC(=O)OCc1oc(=O)oc1C)C(=O)OC has a Papp of ~15 ×10⁻⁶ cm/s (10 µM, 4 h).
With Cc1c(S(=O)(=O)N2CCc3c(cnn3C)C2)cc(C(=O)NCc2cccnc2N2CCCC2)n1C the Papp was 25 ×10⁻⁶ cm/s.
C=C(CC(=O)OCc1oc(=O)oc1C)C(=O)OCc1oc(=O)oc1C has a Papp of ~15 ×10⁻⁶ cm/s (10 µM, 4 h).
For O=C(OCc1ccccc1)c1ccc(O)cc1, the Papp was 3.79 ×10⁻⁶ cm/s (5 µM, pH 7.4).
For Cc1[nH]c(C)c(S(=O)(=O)Nc2ccc(C(F)(F)F)c(Cl)c2)c1C(=O)N1CCC(F)(F)C1, the Papp was 7.3 ×10⁻⁶ cm/s.
For CC(C)(C)OC(=O)c1ccc(O)cc1, the Papp was 4.04 ×10⁻⁶ cm/s (5 µM, pH 7.4).
For Cc1c(S(=O)(=O)N2CCn3cncc3C2)cc(C(=O)NCc2c(F)ccnc2N2CCCC2)n1C, the Papp was 19.1 ×10⁻⁶ cm/s.
For CCCCCCCOC(=O)c1ccc(O)cc1, the Papp was 1.9 ×10⁻⁶ cm/s (5 µM, pH 7.4).
The Papp of Cc1c(S(=O)(=O)N2CCn3nccc3C2)cc(C(=O)NCc2cccnc2N2CCCC2)n1C is reported as 27.9 ×10⁻⁶ cm/s.
Cc1[nH]c(C)c(S(=O)(=O)Nc2ccc(C(F)(F)F)c(Cl)c2Cl)c1C(=O)N1CCC(F)(F)C1 has a Papp of 0.18 ×10⁻⁶ cm/s.
Cc1c(S(=O)(=O)N2CCc3n[nH]cc3C2)cc(C(=O)NCc2c(F)ccc3cnn(C)c23)n1C gave a Papp of 11 ×10⁻⁶ cm/s.
C=C(CC(=O)OCOC(=O)C(C)(C)C)C(=O)OCOC(=O)C(C)(C)C gave a Papp of > 10 ×10⁻⁶ cm/s (10 µM, 4 h, pH 7.4).
